The text below walks through data of ChEMBL document CHEMBL4000219, “Synthesis and biological evaluation of naphthoquinone-coumarin conjugates as topoisomerase II inhibitors” (Bioorg Med Chem Lett, 2017).

In general, inhibition refers to how much of the control response was suppressed. In general, IC50 refers to the midpoint of a concentration-inhibition curve.

The source made the active and inactive calls. The rule behind the calls is not given here.

Experiment [1] concerns the target T1, DNA topoisomerase 2-alpha (Homo sapiens, UniProt P11388). Description: Inhibition of human topoisomerase-2 alpha expressed in baculovirus infected insect cells assessed as reduction in enzyme-meditaed supercoiled pRYG DNA substrate relaxation at 100 uM in presence of buffer containing DTT after 30 mins by agarose gel electrophoresis method. The procedure, abridged: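 2U hTopoII on covalently closed negatively supercoiled pRYG plasmid, in 1% (v/v) DMSO. Commercial reaction buffer containing DTT. Etoposide, ICRF-187 and merbarone as controls. Agarose gel run without ethidium bromide separates supercoiled forms from relaxed topoisomers.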

The target of experiment [2] is T1, DNA topoisomerase 2-alpha. Description: Inhibition of human topoisomerase-2 alpha expressed in baculovirus infected insect cells assessed as reduction in enzyme-meditaed supercoiled pRYG DNA substrate relaxation at 100 uM in presence of buffer containing 2-mercaptoethanol after 30 mins by agarose gel electrophoresis method. The procedure, abridged:
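2U hTopoII on covalently closed negatively supercoiled pRYG plasmid, in 1% (v/v) DMSO. Home-made reaction buffer with 2-mercaptoethanol as reducing agent. Etoposide, ICRF-187 and merbarone as controls. Agarose gel run without ethidium bromide separates supercoiled substrate from relaxed topoisomers.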

Experiment [3] deals with T1, DNA topoisomerase 2-alpha. Description: Inhibition of human topoisomerase-2 alpha expressed in baculovirus infected insect cells assessed as reduction in enzyme-meditaed supercoiled pRYG DNA substrate relaxation in presence of buffer containing DTT after 30 mins by agarose gel electrophoresis method. The essentials: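 hTopoII relaxation of supercoiled pRYG plasmid in commercial DTT-containing reaction buffer, with compounds at 10, 30 and 100. Gel bands quantified as percent inhibition. Three independent assays, mean + SEM.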

In experiment [4] the target is T1, DNA topoisomerase 2-alpha. Description: Poison activity at human topoisomerase-2 alpha expressed in baculovirus infected insect cells assessed as stabilization of cleavage complex at 100 uM using pRYG DNA as substrate after 10 mins by ethidium bromide staining based agarose gel electrophoresis method. The procedure, abridged:
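Cleavage assay: 10U hTopoII on negatively supercoiled pRYG plasmid, in 1% (v/v) DMSO. Etoposide as positive control. Agarose gel run in the presence of ethidium bromide separates supercoiled substrate from linearized plasmid intermediate.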

For experiment [5], the target named is T1, DNA topoisomerase 2-alpha. Description: Inhibition of human topoisomerase-2 alpha ATPase activity expressed in baculovirus infected insect cells assessed as disappearance of NADH at 10 uM using pBR322 DNA as substrate preincubated for 10 mins followed by ATP addition measured up to 35 mins by spectrophotometric based pyruvate kinase/lactate dehydrogenase coupled enzyme assay relative to control. The essentials:
(§1)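 hTopoII ATPase measured in an ATPase/pyruvate kinase/lactate dehydrogenase linked assay as decline of NADH absorbance at 340 nm. Activity expressed as percent of 1% DMSO control.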

Experiment [6] has as its target T1, DNA topoisomerase 2-alpha. Description: Inhibition of human topoisomerase-2 alpha ATPase activity expressed in baculovirus infected insect cells assessed as disappearance of NADH at 30 uM using pBR322 DNA as substrate preincubated for 10 mins followed by ATP addition measured up to 35 mins by spectrophotometric based pyruvate kinase/lactate dehydrogenase coupled enzyme assay relative to control. The essentials:
as §1

Experiment [7] deals with T1, DNA topoisomerase 2-alpha. Description: Inhibition of human topoisomerase-2 alpha ATPase activity expressed in baculovirus infected insect cells assessed as disappearance of NADH at 100 uM using pBR322 DNA as substrate preincubated for 10 mins followed by ATP addition measured up to 35 mins by spectrophotometric based pyruvate kinase/lactate dehydrogenase coupled enzyme assay relative to control. The procedure, abridged: as §1

Experiment [8] deals with Escherichia coli. Description: Inhibition of Escherichia coli DNA gyrase assessed as reduction in enzyme-mediated supercoiling activity at 100 uM using ladder of partially relaxed pBlueScript 2 KS+ DNA as substrate after 1 hr by agarose gel electrophoresis method. The procedure, abridged: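 2.5U E. coli DNA gyrase acting on a ladder of partially relaxed forms as substrate, in 1% (v/v) DMSO. Agarose gel run without ethidium bromide separates the relaxed ladder from monomeric supercoiled product.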

Experiment [9] has as its system Escherichia coli. Description: Inhibition of Escherichia coli DNA topisomerase-1 assessed as reduction in enzyme-mediated relaxation of supercoiled pBlueScript 2 KS+ DNA substrate at 100 uM after 1 hr by agarose gel electrophoresis method. The essentials:
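2.5U E. coli TopoI acting on supercoiled monomer substrate, in 1% (v/v) DMSO. Chloroquine and etoposide as controls. Agarose gel run without ethidium bromide separates supercoiled substrate from relaxed products.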

Experiment [10] has as its system Escherichia coli. Description: Inhibition of Escherichia coli DNA topisomerase-1 assessed as reduction in enzyme-mediated unwinding activity at 100 uM using ladder of partially relaxed pBlueScript 2 KS+ DNA as substrate after 1 hr by agarose gel electrophoresis method. The procedure, abridged: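 E. coli TopoI unwinding assay for intercalation: a ladder of partially relaxed forms as substrate, in 1% (v/v) DMSO. Chloroquine as control. Agarose gel run without ethidium bromide separates the ladder from relaxed products.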

T1 sequence (P11388 whole entry): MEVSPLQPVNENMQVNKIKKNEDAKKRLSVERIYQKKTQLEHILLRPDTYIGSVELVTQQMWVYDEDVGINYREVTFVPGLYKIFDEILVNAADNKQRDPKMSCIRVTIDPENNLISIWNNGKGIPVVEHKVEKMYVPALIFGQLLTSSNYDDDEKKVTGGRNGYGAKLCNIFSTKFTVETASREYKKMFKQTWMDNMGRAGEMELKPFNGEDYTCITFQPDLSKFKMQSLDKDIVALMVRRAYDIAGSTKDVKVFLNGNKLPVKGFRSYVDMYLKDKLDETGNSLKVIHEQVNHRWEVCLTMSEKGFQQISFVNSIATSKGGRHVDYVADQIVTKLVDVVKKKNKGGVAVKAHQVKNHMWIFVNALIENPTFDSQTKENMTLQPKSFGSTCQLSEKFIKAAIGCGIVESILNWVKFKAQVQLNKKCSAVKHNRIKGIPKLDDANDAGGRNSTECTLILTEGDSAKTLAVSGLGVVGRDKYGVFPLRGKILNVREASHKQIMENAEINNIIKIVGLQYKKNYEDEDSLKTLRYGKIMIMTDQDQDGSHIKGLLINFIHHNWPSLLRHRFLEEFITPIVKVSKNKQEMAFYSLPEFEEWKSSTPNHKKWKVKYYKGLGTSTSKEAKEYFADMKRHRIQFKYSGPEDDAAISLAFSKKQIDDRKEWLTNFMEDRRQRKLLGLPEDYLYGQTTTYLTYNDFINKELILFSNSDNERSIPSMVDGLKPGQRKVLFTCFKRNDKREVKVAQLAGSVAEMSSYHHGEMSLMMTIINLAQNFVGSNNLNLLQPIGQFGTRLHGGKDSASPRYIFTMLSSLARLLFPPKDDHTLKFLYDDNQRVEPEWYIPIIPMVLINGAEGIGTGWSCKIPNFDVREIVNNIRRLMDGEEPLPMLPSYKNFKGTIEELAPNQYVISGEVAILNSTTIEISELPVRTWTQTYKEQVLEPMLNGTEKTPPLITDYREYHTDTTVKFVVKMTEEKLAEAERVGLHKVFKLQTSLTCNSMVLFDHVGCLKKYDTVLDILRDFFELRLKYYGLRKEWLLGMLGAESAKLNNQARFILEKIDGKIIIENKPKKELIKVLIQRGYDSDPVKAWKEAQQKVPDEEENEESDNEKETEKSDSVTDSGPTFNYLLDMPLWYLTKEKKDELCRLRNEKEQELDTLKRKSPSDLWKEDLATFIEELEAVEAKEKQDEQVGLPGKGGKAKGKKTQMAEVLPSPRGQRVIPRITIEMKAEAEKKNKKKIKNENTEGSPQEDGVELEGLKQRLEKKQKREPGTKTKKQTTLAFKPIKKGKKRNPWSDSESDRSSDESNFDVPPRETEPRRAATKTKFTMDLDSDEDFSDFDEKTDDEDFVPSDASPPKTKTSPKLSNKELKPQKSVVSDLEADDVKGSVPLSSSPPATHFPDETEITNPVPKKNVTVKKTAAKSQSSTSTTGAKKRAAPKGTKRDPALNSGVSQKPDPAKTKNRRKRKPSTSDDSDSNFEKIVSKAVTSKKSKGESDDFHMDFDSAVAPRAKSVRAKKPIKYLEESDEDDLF

As to `O=C1C(O)=C(C(c2ccc(F)cc2)c2c(O)c3ccccc3oc2=O)C(=O)c2ccccc21` (centres undefined), the inhibition result in experiment [1] and in experiment [2] was “Active” throughout. Also, in experiment [3], the half-inhibitory concentration (IC50) lay within 10 to 30 µM. Besides, the result in experiment [4] was inactive. Further, the inhibition in experiment [5] was found to be 67%; in [6] it was 90%; in experiment [7], 94%. Besides, the inhibition entry in experiment [8], in [9] and in experiment [10] was “inactive” throughout.
As to `O=C1C(O)=C(C(c2ccc(Cl)cc2)c2c(O)c3ccccc3oc2=O)C(=O)c2ccccc21` (centres undefined), the inhibition result in experiment [1] and in experiment [2] was “Active” throughout. Further, the IC50 in [3] fell in the range of 10 to 30 µM. For the same compound, the result in [4] was inactive. Further, the inhibition is 61% in experiment [5], 78% in experiment [6] and 94% in experiment [7]. Moreover, the inhibition result in experiment [8], in [9] and in experiment [10] was “inactive” each time.
For the compound `O=C1C(O)=C(C(c2ccc([N+](=O)[O-])cc2)c2c(O)c3ccccc3oc2=O)C(=O)c2ccccc21` (centres undefined), the inhibition result in [1] and in experiment [2] was “Active” throughout. The IC50 in experiment [3] lay in the range of 10 to 30 µM. The outcome in experiment [4] was inactive. The inhibition in [5] was found to be 34%; in experiment [6] it was 39%; in experiment [7] it was 61%. Also, the inhibition result in experiment [8], in [9] and in [10] was “inactive” throughout.
Consider `O=C1NC(=S)NC(=O)C1C(=O)Nc1ccccc1`, for which the inhibition entry in experiment [1] was “Active”. The inhibition entry in [2] was “inactive”.
Turning to `COc1cc([C@@H]2c3cc4c(cc3[C@@H](O[C@@H]3O[C@@H]5CO[C@@H](C)O[C@H]5[C@H](O)[C@H]3O)[C@H]3COC(=O)[C@H]23)OCO4)cc(OC)c1O`, in experiment [1], the inhibition result is “Active”. Also, in experiment [2], the inhibition result is “inactive”. In addition, in [4], the outcome was Active.
As for `O=C1C(O)=C(C(c2ccccc2F)c2c(O)c3ccccc3oc2=O)C(=O)c2ccccc21` (centres undefined), the inhibition result in [1] and in experiment [2] was “Active” throughout. The IC50 in experiment [3] fell in the range of 10 to 30 µM. Further, in [4], the outcome was inactive. Moreover, the inhibition in [5] came to 24%; in [6] it was 30%; in experiment [7], 82%. The inhibition result in experiment [8], in experiment [9] and in experiment [10] was “inactive” in each case.
On to `O=C1C(O)=C(C(c2ccc(Br)cc2)c2c(O)c3ccccc3oc2=O)C(=O)c2ccccc21` (centres undefined), for which the inhibition entry in experiment [1] and in experiment [2] was “Active” each time. Also, the IC50 in experiment [3] was 10 to 30 µM. In experiment [4], the result was inactive. In addition, the inhibition was determined as 40% in experiment [5], 57% in experiment [6] and 96% in experiment [7]. The inhibition entry in [8], in experiment [9] and in experiment [10] was “inactive” in each case.
Regarding `O=C1C(O)=C(C(c2ccc3c(c2)OCO3)c2c(O)c3ccccc3oc2=O)C(=O)c2ccccc21` (centres undefined), the inhibition entry in experiment [1] and in experiment [2] was “Active” throughout. The half-maximal inhibitory concentration (IC50) in [3] fell in the range of 10 to 30 µM. Further, in experiment [4], the result was inactive. The values for the inhibition in experiment [5], in experiment [6] and in experiment [7] were 43%, 67% and 94%, respectively. The inhibition result in experiment [8], in [9] and in [10] was “inactive” in each case.
Consider `O=C(O)c1cn(C2CC2)c2cc(N3CCNCC3)c(F)cc2c1=O`, for which, in experiment [8], the inhibition result is “Active”.
For the compound `O=C1C(O)=C(C(c2ccccc2)c2c(O)c3ccccc3oc2=O)C(=O)c2ccccc21` (centres undefined), the inhibition result in [1] and in [2] was “Active” each time. The IC50 in [3] lay in the range of 10 to 30 µM. In addition, the result in experiment [4] was inactive. For the same compound, the inhibition in experiment [5] came out at 69%; in experiment [6], 87%; in experiment [7], 94%. Besides, the inhibition result in [8], in [9] and in [10] was “inactive” in each case.
As for `CCN(CC)CCCC(C)Nc1ccnc2cc(Cl)ccc12` (centres undefined), the inhibition entry in experiment [9] was “Active”.
Regarding `C[C@@H](CN1CC(=O)NC(=O)C1)N1CC(=O)NC(=O)C1`, the inhibition entry in experiment [1] was “Active”. Moreover, the inhibition entry in experiment [2] was “inactive”.
